The source made the active and inactive calls. The rule behind the calls is not given here.
Key:
[1] = tested on: 3-phosphoinositide dependent protein kinase-2, PDK2; experiment: Inhibition of PDK2 in human PC3 cells assessed as Akt Ser-473 dephosphorylation by Western blot analysis; type: functional, cell-based; details: PC-3
Procedure, shortened: (§1)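 Cells exposed 24 h in 5% FBS medium, final DMSO 0.1%; lysed in 1% SDS/10 mM EDTA/50 mM Tris pH 8.1, equal protein on SDS-PAGE, nitrocellulose, primary antibody 1:1000 at 4°C for 2 h, HRP secondary 1:5000, ECL detection; blots representative of three independent experiments.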

[2] = target: T1, 3-phosphoinositide-dependent protein kinase 1 (Homo sapiens) (UniProt O15530); experiment: Inhibition of PDK2 in human PC3 cells assessed as Akt Thr-308 dephosphorylation by Western blot analysis; type: functional, cell-based; details: PC-3; procedure, shortened: as §1
T1 sequence (whole entry): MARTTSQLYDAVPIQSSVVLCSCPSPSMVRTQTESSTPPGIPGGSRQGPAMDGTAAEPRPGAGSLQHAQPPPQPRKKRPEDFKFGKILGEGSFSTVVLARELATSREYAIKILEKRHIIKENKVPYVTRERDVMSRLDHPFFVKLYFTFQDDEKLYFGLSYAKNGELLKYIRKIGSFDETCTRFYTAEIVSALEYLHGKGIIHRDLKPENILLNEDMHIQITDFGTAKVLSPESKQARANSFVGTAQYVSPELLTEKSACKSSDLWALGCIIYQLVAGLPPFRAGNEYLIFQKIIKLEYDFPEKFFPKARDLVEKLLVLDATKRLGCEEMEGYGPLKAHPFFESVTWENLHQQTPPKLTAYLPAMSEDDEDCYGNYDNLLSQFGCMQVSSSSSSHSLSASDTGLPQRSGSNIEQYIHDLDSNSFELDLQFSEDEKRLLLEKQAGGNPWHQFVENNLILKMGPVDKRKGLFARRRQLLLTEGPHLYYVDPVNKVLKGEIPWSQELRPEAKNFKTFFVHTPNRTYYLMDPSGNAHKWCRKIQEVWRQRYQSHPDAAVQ

inhibition [2]	Structure (SMILES)	inhibition [1]
inactive	CNC(=O)c1cc(-c2ccc3c(ccc4ccccc43)c2)n(-c2ccc(NC(=O)CN)cc2)n1	inactive
inactive	NC(Cc1ccccc1)C(=O)Nc1ccc(-n2nc(C(F)(F)F)cc2-c2ccc(-c3ccc(C(F)(F)F)cc3)cc2)cc1 (stereo not drawn)	inactive
inactive	FC(F)(F)c1ccc(-c2ccc(-c3cc(C(F)(F)F)nn3-c3ccc(N4CCNCC4)cc3)cc2)cc1	inactive
inactive	O=[N+]([O-])c1ccc(S(=O)(=O)N2CCN(c3ccc(-n4nc(C(F)(F)F)cc4-c4ccc5c(ccc6ccccc65)c4)cc3)CC2)c([N+](=O)[O-])c1	inactive
inactive	CC(=O)c1cc(C(=O)N2CCN(c3ccc(-n4nc(C(F)(F)F)cc4-c4ccc5c(ccc6ccccc65)c4)cc3)CC2)ccc1Cl	inactive
inactive	NC(=O)CNc1ccc(-n2nc(C(F)(F)F)cc2-c2ccc3c(ccc4ccccc43)c2)cc1	inactive
inactive	NCC(=O)Nc1ccc(-n2nc(C(F)(F)F)cc2-c2ccc3c(c2)oc2ccccc23)cc1	inactive
inactive	N#Cc1ccc(C(=O)N2CCN(c3ccc(-n4nc(C(F)(F)F)cc4-c4ccc5c(ccc6ccccc65)c4)cc3)CC2)cc1	inactive
inactive	O=C(c1ccncc1)N1CCN(c2ccc(-n3nc(C(F)(F)F)cc3-c3ccc4c(ccc5ccccc54)c3)cc2)CC1	inactive
inactive	CNC(=O)c1cc(-c2ccc(-c3ccc(C(F)(F)F)cc3)cc2)n(-c2ccc(NC(=O)CCN)cc2)n1	inactive
inactive	NCCCC[C@@H](N)C(=O)Nc1ccc(-n2nc(C(F)(F)F)cc2-c2ccc3c(ccc4ccccc43)c2)cc1	inactive
inactive	CCNC(=O)CCc1cc(-c2ccc(-c3ccc(C(F)(F)F)cc3)cc2)n(-c2ccc(NC(=O)CCN)cc2)n1	inactive
inactive	CC(C)NC(=O)c1cc(-c2ccc(-c3ccc(C(F)(F)F)cc3)cc2)n(-c2ccc(NC(=O)CCN)cc2)n1	inactive
inactive	NCCC(=O)Nc1ccc(-n2nc(C(F)(F)F)cc2-c2ccc3c(c2)oc2ccccc23)cc1	inactive
inactive	NCCC(=O)Nc1ccc(-n2nc(C(F)(F)F)cc2-c2ccc3c(ccc4ccccc43)c2)cc1	inactive
inactive	CC(C)CC(N)C(=O)Nc1ccc(-n2nc(C(F)(F)F)cc2-c2ccc(-c3ccc(C(F)(F)F)cc3)cc2)cc1 (stereo not drawn)	inactive
inactive	CCNC(=O)c1cc(-c2ccc3ccc4ccccc4c3c2)n(-c2ccc(NC(=O)CN)cc2)n1	inactive
inactive	COc1cc([N+](=O)[O-])ccc1S(=O)(=O)N1CCN(c2ccc(-n3nc(C(F)(F)F)cc3-c3ccc4c(ccc5ccccc54)c3)cc2)CC1	inactive
inactive	O=C(c1ccc(Cl)c([N+](=O)[O-])c1)N1CCN(c2ccc(-n3nc(C(F)(F)F)cc3-c3ccc4c(ccc5ccccc54)c3)cc2)CC1	inactive
inactive	CC(=O)Nc1ccc(S(=O)(=O)N2CCN(c3ccc(-n4nc(C(F)(F)F)cc4-c4ccc5c(ccc6ccccc65)c4)cc3)CC2)cc1	inactive
inactive	CNC(=O)c1cc(-c2ccc3c(ccc4ccccc43)c2)n(-c2ccc(NC(=O)CCN)cc2)n1	inactive
inactive	N#Cc1cccc(C(=O)N2CCN(c3ccc(-n4nc(C(F)(F)F)cc4-c4ccc5c(ccc6ccccc65)c4)cc3)CC2)c1	inactive
inactive	NCCCC[C@H](N)C(=O)Nc1ccc(-n2nc(C(F)(F)F)cc2-c2ccc(-c3ccc(C(F)(F)F)cc3)cc2)cc1	inactive
inactive	CNC(=O)CCc1cc(-c2ccc3c(ccc4ccccc43)c2)n(-c2ccc(N3CCNCC3)cc2)n1	inactive
inactive	Nc1ccc(C(=O)N2CCN(c3ccc(-n4nc(C(F)(F)F)cc4-c4ccc5c(ccc6ccccc65)c4)cc3)CC2)cc1	inactive
inactive	CNC(=O)CCc1cc(-c2ccc(-c3ccc(C#N)cc3)cc2)n(-c2ccc(N3CCNCC3)cc2)n1	inactive
inactive	NC(=O)c1ccc(C(=O)N2CCN(c3ccc(-n4nc(C(F)(F)F)cc4-c4ccc5c(ccc6ccccc65)c4)cc3)CC2)cc1	inactive
inactive	CNC(=O)CCc1cc(-c2ccc(-c3ccc(C(F)(F)F)cc3)cc2)n(-c2ccc(NC(=O)CCN)cc2)n1	inactive
inactive	NS(=O)(=O)c1ccc(-n2nc(C(F)(F)F)cc2-c2ccc3c(ccc4ccccc43)c2)cc1	inactive

From ChEMBL document CHEMBL1828498, “Identification and characterization of a novel integrin-linked kinase inhibitor” (J Med Chem, 2011)
